Laboratory results taken from ChEMBL document CHEMBL1811752, “Synthesis and pharmacological characterization of bicyclic triple reuptake inhibitor 3-aryl octahydrocyclopenta[c]pyrrole analogues” (J Med Chem, 2011).

Experiments:
Mus musculus [1] = assay: Antidepressant activity in po dosed mouse assessed as reduction of immobility time after 60 mins by tail suspension test; type: functional, organism-based
In short: (§1)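 Mouse tail suspension test, male mice (10–12 per group, blind). Single oral dose in 5% transcutol in saline, 60 min pretreatment. Immobility recorded automatically for 5 min. Compared with vehicle group. Desipramine 100 mg/kg PO used as reference. One-way ANOVA with Dunnett's post test, p < 0.05.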

Brain [2] = assay: Drug level in mouse brain at 3 mg/kg, po; type: ADME, organism-based; design: dose 3 mg/kg, route oral; conditions: in vivo
In short: (§2)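 Male mice dosed orally at 3, 10 or 30 mg/kg in 5% transcutol/saline, 60 min before the tail suspension test. Terminal whole brain (ng/g) and plasma (ng/mL) samples taken from the test animals. Brain/plasma ratio derived from these levels.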

Mus musculus [3] = assay: Toxicity in mouse assessed as increase of spontaneous locomotor activity at 10 to 30 mg/kg, po measured for 5 mins; type: organism-based; design: dose 10-30 mg/kg, route oral; conditions: in vivo
Mus musculus [4] = assay: Antidepressant activity in mouse assessed as reduction of immobility time at 30 mg/kg, po after 60 mins by tail suspension test relative to control; type: functional; design: scale not given: the % may be the effect or the level left; in short: as §1
[5] = Ratio of drug level in brain to plasma in mouse at 30 mg/kg, po; type: ADME, organism-based; design: dose 30 mg/kg, route oral; conditions: brain and plasma, read-out: BPR; in short: as §2
Plasma [6] = assay: Plasma concentration in mouse at 3 mg/kg, po; type: ADME, organism-based; design: dose 3 mg/kg, route oral; conditions: in vivo; in short: as §2
[7] = Plasma protein binding in mouse; type: ADME, cell-free; conditions: read-out: PPB (converted)
In short: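 Protein binding measured with mouse plasma protein.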

Plasma [8] = assay: Plasma concentration in mouse at 30 mg/kg, po; type: ADME, organism-based; design: dose 30 mg/kg, route oral; conditions: in vivo; in short: as §2
Mus musculus [9] = assay: Antidepressant activity in mouse assessed as reduction of immobility time at 10 mg/kg, po after 60 mins by tail suspension test relative to control; type: functional; design: scale not given: the % may be the effect or the level left; in short: as §1
Brain [10] = assay: Drug level in mouse brain at 10 mg/kg, po; type: ADME, organism-based; design: dose 10 mg/kg, route oral; conditions: in vivo; in short: as §2
Plasma [11] = assay: Plasma concentration in mouse at 10 mg/kg, po; type: ADME, organism-based; design: dose 10 mg/kg, route oral; conditions: in vivo; in short: as §2
Mus musculus [12] = assay: Antidepressant activity in mouse assessed as reduction of immobility time at 100 mg/kg, po after 60 mins by tail suspension test relative to control; type: functional; design: scale not given: the % may be the effect or the level left; in short: as §1
Brain [13] = assay: Drug level in mouse brain at 30 mg/kg, po; type: ADME, organism-based; design: dose 30 mg/kg, route oral; conditions: in vivo; in short: as §2
Plasma [14] = assay: Plasma concentration in mouse assessed as (3aR,6aS)-3a-(3,4-dichlorophenyl)octahydrocyclopenta[c]pyrrole level at 30 mg/kg, po; type: ADME, organism-based; design: dose 30 mg/kg, route oral; conditions: in vivo; in short: as §2
CYP1A = target: T1, CYP1A (Homo sapiens, UniProt P04798+P05177); assay: Inhibition of CYP1A in human liver microsomes by LC-MS/MS analysis; type: ADME, Microsome
T1 sequence (P04798 whole entry): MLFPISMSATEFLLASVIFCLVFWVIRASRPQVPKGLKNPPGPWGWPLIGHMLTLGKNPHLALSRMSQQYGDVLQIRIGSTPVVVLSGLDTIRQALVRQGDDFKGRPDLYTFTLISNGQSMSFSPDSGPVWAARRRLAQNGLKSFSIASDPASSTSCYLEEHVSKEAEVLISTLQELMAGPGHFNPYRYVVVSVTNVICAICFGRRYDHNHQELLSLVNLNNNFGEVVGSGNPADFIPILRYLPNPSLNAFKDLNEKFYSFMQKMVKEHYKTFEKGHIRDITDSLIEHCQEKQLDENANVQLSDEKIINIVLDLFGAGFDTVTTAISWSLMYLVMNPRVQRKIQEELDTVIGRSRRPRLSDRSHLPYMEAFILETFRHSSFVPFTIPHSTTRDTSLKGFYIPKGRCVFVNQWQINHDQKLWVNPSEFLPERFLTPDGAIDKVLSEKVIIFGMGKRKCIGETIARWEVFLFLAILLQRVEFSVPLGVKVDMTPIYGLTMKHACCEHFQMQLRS
T1 sequence (P05177 whole entry): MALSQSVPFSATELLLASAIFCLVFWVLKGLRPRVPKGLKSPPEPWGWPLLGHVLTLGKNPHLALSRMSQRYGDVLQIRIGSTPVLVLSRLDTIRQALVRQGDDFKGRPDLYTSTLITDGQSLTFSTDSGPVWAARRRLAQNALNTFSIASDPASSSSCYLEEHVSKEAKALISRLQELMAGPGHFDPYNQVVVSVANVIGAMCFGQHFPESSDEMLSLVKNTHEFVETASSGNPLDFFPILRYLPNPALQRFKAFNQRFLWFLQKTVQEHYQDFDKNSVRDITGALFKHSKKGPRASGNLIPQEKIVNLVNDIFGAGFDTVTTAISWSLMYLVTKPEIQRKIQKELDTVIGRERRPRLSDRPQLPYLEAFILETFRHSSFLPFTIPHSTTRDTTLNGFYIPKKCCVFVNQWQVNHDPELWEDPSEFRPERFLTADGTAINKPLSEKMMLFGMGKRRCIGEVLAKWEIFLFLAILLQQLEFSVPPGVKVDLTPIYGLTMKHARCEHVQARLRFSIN
In short: (§3)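 Human liver microsomes incubated with isoform-specific substrates and compound, typically 0.1–25 μM. Metabolite formation read by LC-MS/MS, […]. IC50 calculated from the decrease in metabolite formation relative to vehicle control.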

Cytochrome P450 3A4 = Cytochrome P450 3A4 (Homo sapiens, UniProt P08684); assay: Inhibition of CYP3A4 in human liver microsomes by LC-MS/MS analysis; type: ADME, Microsome; in short: as §3
Plasma [15] = assay: Plasma concentration in mouse assessed as (3aR,6aS)-3a-(3,4-dichlorophenyl)octahydrocyclopenta[c]pyrrole level at 3 mg/kg, po; type: ADME, organism-based; design: dose 3 mg/kg, route oral; conditions: in vivo; in short: as §2
Cytochrome P450 2D6 = Cytochrome P450 2D6 (Homo sapiens, UniProt P10635); assay: Inhibition of CYP2D6 in human liver microsomes by LC-MS/MS analysis; type: ADME, Microsome; in short: as §3
[16] = target: Sodium-dependent serotonin transporter (Homo sapiens, UniProt P31645); assay: Inhibition of serotonin reuptake at SERT expressed in HEK293 cells; type: cell-based
Brain [17] = assay: Drug level in mouse brain assessed as (3aR,6aS)-3a-(3,4-dichlorophenyl)octahydrocyclopenta[c]pyrrole level at 3 mg/kg, po; type: ADME, organism-based; design: dose 3 mg/kg, route oral; conditions: in vivo; in short: as §2
Cytochrome P450 2C9 = Cytochrome P450 2C9 (Homo sapiens, UniProt P11712); assay: Inhibition of CYP2C9 in human liver microsomes by LC-MS/MS analysis; type: ADME, Microsome; in short: as §3
[18] = target: Sodium-dependent noradrenaline transporter (Homo sapiens, UniProt P23975); assay: Inhibition of norepinephrine reuptake at NET expressed in MDCK cells; type: cell-based
[19] = target: Voltage-gated inwardly rectifying potassium channel KCNH2 (Homo sapiens, UniProt Q12809); assay: Inhibition of human ERG expressed in CHO cells by high throughput single cell planar patch clamp method; type: cell-based
Brain [20] = assay: Drug level in mouse brain assessed as (3aR,6aS)-3a-(3,4-dichlorophenyl)octahydrocyclopenta[c]pyrrole level at 10 mg/kg, po; type: ADME, organism-based; design: dose 10 mg/kg, route oral; conditions: in vivo; in short: as §2
Plasma [21] = assay: Plasma concentration in mouse assessed as (3aR,6aS)-3a-(3,4-dichlorophenyl)octahydrocyclopenta[c]pyrrole level at 10 mg/kg, po; type: ADME, organism-based; design: dose 10 mg/kg, route oral; conditions: in vivo; in short: as §2
[22] = Ratio of drug level in brain to plasma in po dosed mouse; type: ADME, organism-based; conditions: brain and plasma, read-out: BPR; in short: as §2
[23] = Half life in human liver microsomes at 3 uM by LC-MS/MS analysis; type: ADME, Microsome
In short: (§4)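 Human or mouse liver microsomes (0.5 mg/mL) incubated with 3 μM compound at 37 °C. Reaction started with NADPH and stopped with methanol containing internal standard. Loss of compound followed over 45 min by LC-MS/MS. Peak area ratio to internal standard plotted against time and the slope of the line taken.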

Cytochrome P450 2C19 = Cytochrome P450 2C19 (Homo sapiens, UniProt P33261); assay: Inhibition of CYP2C19 in human liver microsomes by LC-MS/MS analysis; type: ADME, Microsome; in short: as §3
Mus musculus [24] = assay: Toxicity in mouse assessed as increase of spontaneous locomotor activity at 30 mg/kg, po measured for 5 mins; type: organism-based; design: dose 30 mg/kg, route oral; conditions: in vivo
Brain [25] = assay: Drug level in mouse brain assessed as (3aR,6aS)-3a-(3,4-dichlorophenyl)octahydrocyclopenta[c]pyrrole level at 30 mg/kg, po; type: ADME, organism-based; design: dose 30 mg/kg, route oral; conditions: in vivo; in short: as §2
[26] = target: Sodium-dependent dopamine transporter (Homo sapiens, UniProt Q01959); assay: Inhibition of dopamine reuptake at DAT expressed in CHO-K1 cells; type: cell-based
[27] = Half life in mouse liver microsomes at 3 uM by LC-MS/MS analysis; type: ADME, Microsome; in short: as §4

Sequence of Cytochrome P450 2D6 (P10635 whole entry): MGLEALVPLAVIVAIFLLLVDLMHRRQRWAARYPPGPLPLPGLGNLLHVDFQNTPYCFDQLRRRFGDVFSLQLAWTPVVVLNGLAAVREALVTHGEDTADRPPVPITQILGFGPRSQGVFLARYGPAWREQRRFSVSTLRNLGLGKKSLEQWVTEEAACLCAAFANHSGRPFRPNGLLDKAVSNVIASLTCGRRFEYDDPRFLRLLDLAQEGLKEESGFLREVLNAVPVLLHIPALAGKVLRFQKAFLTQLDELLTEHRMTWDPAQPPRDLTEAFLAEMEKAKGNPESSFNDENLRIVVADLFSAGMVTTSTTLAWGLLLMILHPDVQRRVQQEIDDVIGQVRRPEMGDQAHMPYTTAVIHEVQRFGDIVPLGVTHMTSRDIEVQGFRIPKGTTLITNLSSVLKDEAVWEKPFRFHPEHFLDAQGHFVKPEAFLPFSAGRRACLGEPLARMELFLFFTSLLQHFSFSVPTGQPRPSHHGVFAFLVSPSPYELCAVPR
Sequence of Cytochrome P450 2C9 (P11712 whole entry): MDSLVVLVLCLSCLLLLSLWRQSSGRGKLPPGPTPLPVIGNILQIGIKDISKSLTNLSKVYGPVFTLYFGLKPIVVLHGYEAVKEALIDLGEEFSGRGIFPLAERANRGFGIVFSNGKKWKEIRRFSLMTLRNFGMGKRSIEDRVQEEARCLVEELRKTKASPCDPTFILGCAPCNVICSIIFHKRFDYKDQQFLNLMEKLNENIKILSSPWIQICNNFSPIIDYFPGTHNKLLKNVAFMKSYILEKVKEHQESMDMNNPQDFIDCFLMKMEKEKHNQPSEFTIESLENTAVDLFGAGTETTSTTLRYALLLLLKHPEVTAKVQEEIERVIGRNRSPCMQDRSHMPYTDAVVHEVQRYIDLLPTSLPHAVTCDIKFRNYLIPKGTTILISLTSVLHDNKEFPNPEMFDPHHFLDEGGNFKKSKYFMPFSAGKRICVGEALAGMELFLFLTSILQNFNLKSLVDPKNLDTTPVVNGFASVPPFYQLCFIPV
Sequence of Sodium-dependent noradrenaline transporter (P23975 whole entry): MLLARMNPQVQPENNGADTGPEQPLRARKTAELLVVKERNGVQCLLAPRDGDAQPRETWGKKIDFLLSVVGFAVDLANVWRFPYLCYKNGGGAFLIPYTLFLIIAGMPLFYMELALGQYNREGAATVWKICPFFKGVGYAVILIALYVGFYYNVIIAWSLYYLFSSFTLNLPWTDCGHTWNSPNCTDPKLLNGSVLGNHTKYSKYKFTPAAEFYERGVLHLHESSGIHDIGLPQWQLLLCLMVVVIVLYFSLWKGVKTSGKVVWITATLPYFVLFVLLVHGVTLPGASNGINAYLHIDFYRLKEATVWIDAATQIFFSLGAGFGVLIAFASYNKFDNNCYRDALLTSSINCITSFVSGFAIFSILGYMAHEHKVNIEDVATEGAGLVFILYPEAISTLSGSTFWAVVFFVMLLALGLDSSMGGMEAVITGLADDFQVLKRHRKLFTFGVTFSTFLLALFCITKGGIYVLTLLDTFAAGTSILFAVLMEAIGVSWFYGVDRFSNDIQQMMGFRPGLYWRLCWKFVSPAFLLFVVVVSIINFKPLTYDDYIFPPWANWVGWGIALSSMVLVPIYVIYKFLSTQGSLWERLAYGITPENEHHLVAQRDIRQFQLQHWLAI
Sequence of Sodium-dependent serotonin transporter (P31645 whole entry): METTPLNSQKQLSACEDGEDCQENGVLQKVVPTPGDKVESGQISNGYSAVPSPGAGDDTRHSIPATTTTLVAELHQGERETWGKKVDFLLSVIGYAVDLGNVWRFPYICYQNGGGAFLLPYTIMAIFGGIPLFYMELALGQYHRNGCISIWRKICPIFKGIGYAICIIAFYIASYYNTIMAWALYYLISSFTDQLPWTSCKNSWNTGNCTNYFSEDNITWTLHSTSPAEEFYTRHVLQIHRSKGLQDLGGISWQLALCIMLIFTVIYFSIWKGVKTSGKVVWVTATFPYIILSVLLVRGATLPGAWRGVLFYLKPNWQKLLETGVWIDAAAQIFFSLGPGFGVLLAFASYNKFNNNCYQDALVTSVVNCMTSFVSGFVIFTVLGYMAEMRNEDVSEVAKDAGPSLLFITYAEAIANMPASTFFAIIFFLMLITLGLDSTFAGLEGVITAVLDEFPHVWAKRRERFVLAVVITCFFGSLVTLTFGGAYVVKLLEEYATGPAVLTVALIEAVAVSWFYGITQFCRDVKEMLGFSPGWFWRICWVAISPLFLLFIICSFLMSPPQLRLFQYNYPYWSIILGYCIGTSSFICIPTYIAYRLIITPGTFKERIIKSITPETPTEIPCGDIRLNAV
Sequence of Sodium-dependent dopamine transporter (Q01959 whole entry): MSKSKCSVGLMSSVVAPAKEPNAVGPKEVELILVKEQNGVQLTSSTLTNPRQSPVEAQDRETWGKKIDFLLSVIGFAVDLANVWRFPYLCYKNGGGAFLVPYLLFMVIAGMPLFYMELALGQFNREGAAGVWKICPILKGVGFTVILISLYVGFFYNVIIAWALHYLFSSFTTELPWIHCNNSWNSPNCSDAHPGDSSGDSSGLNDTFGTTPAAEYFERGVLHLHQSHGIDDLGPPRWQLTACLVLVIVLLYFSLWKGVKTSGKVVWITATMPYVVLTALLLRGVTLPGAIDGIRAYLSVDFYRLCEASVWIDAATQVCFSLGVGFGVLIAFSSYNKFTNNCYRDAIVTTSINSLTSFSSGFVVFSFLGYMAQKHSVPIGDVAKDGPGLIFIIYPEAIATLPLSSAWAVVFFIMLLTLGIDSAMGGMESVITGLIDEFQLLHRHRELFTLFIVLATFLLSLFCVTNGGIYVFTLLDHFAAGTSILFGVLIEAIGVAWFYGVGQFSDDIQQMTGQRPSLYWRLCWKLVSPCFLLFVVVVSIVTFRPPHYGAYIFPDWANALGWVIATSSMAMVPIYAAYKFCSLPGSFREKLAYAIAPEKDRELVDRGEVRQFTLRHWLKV
Sequence of Cytochrome P450 3A4 (P08684 whole entry): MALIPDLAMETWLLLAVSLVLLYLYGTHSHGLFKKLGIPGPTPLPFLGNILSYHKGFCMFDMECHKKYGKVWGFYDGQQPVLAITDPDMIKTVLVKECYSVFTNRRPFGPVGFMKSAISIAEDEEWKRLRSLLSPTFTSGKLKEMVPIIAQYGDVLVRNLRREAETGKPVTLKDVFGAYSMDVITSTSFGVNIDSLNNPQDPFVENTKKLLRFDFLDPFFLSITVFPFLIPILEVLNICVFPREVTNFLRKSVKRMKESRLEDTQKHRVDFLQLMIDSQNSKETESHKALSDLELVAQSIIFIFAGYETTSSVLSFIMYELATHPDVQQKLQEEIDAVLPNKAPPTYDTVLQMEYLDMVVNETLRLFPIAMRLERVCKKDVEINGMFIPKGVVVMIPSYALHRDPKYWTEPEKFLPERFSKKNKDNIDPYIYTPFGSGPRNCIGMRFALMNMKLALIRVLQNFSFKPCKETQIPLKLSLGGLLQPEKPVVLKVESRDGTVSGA
Sequence of Voltage-gated inwardly rectifying potassium channel KCNH2 (Q12809 whole entry): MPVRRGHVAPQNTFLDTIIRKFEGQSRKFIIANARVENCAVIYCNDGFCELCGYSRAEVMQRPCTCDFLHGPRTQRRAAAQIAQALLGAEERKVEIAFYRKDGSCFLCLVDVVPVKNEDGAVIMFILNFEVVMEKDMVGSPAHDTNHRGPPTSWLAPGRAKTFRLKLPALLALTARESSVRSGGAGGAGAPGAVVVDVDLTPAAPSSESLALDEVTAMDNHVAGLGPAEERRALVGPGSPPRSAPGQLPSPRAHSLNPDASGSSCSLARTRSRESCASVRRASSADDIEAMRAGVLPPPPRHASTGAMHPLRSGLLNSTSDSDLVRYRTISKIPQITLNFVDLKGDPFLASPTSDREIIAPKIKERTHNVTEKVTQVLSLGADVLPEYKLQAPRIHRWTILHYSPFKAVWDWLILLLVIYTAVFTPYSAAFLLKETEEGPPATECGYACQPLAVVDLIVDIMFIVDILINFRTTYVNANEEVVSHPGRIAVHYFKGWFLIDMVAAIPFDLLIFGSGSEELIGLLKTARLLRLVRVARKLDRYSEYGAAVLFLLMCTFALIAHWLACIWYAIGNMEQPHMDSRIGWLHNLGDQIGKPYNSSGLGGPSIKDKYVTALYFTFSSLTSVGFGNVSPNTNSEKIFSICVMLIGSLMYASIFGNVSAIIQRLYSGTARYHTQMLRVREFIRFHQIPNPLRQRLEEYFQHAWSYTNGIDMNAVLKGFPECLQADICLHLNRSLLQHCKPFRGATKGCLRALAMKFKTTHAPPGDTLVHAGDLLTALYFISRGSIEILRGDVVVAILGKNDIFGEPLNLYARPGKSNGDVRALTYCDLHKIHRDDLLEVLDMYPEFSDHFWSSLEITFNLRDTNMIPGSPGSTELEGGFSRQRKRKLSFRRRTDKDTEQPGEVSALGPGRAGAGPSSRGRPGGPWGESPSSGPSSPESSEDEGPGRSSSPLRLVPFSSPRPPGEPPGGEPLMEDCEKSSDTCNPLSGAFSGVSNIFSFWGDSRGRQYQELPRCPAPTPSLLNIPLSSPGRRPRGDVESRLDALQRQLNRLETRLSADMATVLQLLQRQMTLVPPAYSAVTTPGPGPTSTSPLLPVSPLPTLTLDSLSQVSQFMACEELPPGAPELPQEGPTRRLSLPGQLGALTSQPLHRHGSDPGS
Sequence of Cytochrome P450 2C19 (P33261 whole entry): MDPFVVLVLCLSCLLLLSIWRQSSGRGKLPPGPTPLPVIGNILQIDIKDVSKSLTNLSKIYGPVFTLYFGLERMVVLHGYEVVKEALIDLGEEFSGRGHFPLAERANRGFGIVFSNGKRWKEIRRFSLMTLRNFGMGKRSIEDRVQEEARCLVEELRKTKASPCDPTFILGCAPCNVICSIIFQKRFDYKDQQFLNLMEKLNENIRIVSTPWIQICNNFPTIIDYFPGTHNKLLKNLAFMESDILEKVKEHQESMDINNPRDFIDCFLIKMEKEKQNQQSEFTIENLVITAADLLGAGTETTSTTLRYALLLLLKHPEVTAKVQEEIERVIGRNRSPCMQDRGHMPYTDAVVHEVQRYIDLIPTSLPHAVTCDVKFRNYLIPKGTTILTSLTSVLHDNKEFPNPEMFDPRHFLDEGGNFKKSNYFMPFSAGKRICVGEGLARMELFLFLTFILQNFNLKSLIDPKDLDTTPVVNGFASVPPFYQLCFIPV

Q: For `Clc1ccc([C@@]23CCC[C@@H]2CNC3)cc1Cl`, which Activity (Mus musculus [1]) is on record?
A: The Activity was “Dose-dependent effect”.

Q: With `Cl.Clc1ccc([C@@]23CCC[C@@H]2CNC3)cc1Cl` as the compound, how does the Drug uptake (Brain [2]) read?
A: Its Drug uptake is 1747 ng/g.

Q: And the Activity (Mus musculus [3])?
A: Its Activity is “Non-toxic”.

Q: And the Activity (Mus musculus [4])?
A: Its Activity is 42%.

Q: What about the Kp [5] of the same compound?
A: Its Kp is 30.

Q: What about the Cp (Plasma [6]) of the same compound?
A: Its Cp is 69 ng/mL.

Q: And the fraction unbound [7]?
A: The fraction unbound was 0.04.

Q: And the Cp (Plasma [8])?
A: Its Cp is 569 ng/mL.

Q: And the Activity (Mus musculus [9])?
A: The Activity was 29%.

Q: What about the Drug uptake (Brain [10]) of the same compound?
A: The Drug uptake was 5950 ng/g.

Q: And the Cp (Plasma [11])?
A: Its Cp is 214 ng/mL.

Q: And the Activity (Mus musculus [12])?
A: The Activity was 25%.

Q: And the Drug uptake (Brain [13])?
A: Its Drug uptake is 14050 ng/g.

Q: Which Drug uptake (Brain [2]) does the source give for `CN1C[C@H]2CCCC[C@@]2(c2ccc(Cl)c(Cl)c2)C1` (single isomer, unassigned) here?
A: Its Drug uptake is 294 ng/g.

Q: And the Activity (Mus musculus [4])?
A: Its Activity is 16%.

Q: What about the Cp (Plasma [14]) of the same compound?
A: The Cp was 1228 ng/mL.

Q: What about the Cp (Plasma [6]) of the same compound?
A: The Cp was 14 ng/mL.

Q: And the IC50 (CYP1A)?
A: Its IC50 is greater than 25 µM.

Q: What about the IC50 (Cytochrome P450 3A4) of the same compound?
A: The IC50 was 6.5 µM.

Q: What about the Cp (Plasma [15]) of the same compound?
A: Its Cp is 114 ng/mL.

Q: And the IC50 (Cytochrome P450 2D6)?
A: Its IC50 is 1100 nM.

Q: What about the Activity (Mus musculus [1]) of the same compound?
A: The Activity was “Dose-dependent effect”.

Q: And the IC50 [16]?
A: The IC50 was 9.77 nM.

Q: And the Drug uptake (Brain [17])?
A: Its Drug uptake is 440 ng/g.

Q: What about the IC50 (Cytochrome P450 2C9) of the same compound?
A: The IC50 was greater than 25 µM.

Q: And the IC50 [18]?
A: Its IC50 is 56.2 nM.

Q: What about the IC50 [19] of the same compound?
A: Its IC50 is 4.14 µM.

Q: And the Cp (Plasma [8])?
A: Its Cp is 181 ng/mL.

Q: And the Drug uptake (Brain [20])?
A: The Drug uptake was 1878 ng/g.

Q: What about the Cp (Plasma [21]) of the same compound?
A: Its Cp is 417 ng/mL.

Q: And the Kp [22]?
A: Its Kp is 5.

Q: And the half-life at 3 µM [23]?
A: The half-life at 3 µM was 125 min.

Q: What about the Activity (Mus musculus [9]) of the same compound?
A: Its Activity is 13%.

Q: And the IC50 (Cytochrome P450 2C19)?
A: Its IC50 is 11.9 µM.

Q: And the Drug uptake (Brain [10])?
A: Its Drug uptake is 1054 ng/g.

Q: What about the Activity (Mus musculus [24]) of the same compound?
A: Its Activity is “Non-toxic”.

Q: What about the Drug uptake (Brain [25]) of the same compound?
A: Its Drug uptake is 6193 ng/g.

Q: What about the Cp (Plasma [11]) of the same compound?
A: The Cp was 50 ng/mL.

Q: What about the Activity (Mus musculus [12]) of the same compound?
A: The Activity was 28%.

Q: What about the IC50 [26] of the same compound?
A: Its IC50 is 55 nM.

Q: And the half-life at 3 µM [27]?
A: The half-life at 3 µM was 45 min.

Q: What about the Drug uptake (Brain [13]) of the same compound?
A: The Drug uptake was 4203 ng/g.
